Published values gathered from unrelated publications.
Protocols differ between the studies behind these lines.
Target: G protein-coupled receptor kinase 4 (GRK4, Homo sapiens, UniProt P32298)

COc1cccc(CNC(=O)c2nc3scc(COCc4ccc(C(=O)O)cc4)c3c(=O)[nH]2)c1
remaining binding (cell-free assay; competition with immobilised ligand; 1 µM): 72.1%

O=C(NCCCN1CCOCC1)c1ccc(Nc2nccc(-c3cc4ccccc4s3)n2)cc1
remaining binding (binding; competition with immobilised ligand; 1 µM): 1.4%

O=C(NCCCC1CCCCC1)c1ccc(CNC(=O)c2cnn(-c3ccccc3)c2C(F)(F)F)cc1
remaining binding (cell-free assay; competition with immobilised ligand; 0.1 µM): 100%

O=C(NCC1CCOCC1)c1n[nH]cc1NC(=O)c1c(F)cccc1F
remaining binding (binding; competition with immobilised ligand; 1 µM): 100%

Nc1ncc2c(n1)-c1c([nH]c3ccc(C#CC4CC4)cc13)CCCC2
remaining binding (binding; competition with immobilised ligand; 1 µM): 91%

C=CC(=O)N1CCC(C(=O)NCC(=O)N2CCN(c3nc(-c4cnc(N)nc4C(F)F)nc(N4CCOCC4)n3)CC2)CC1
remaining binding (binding; competition with immobilised ligand; 1 µM): 100%

CCN1CCN(Cc2ccc(C(=O)Nc3ccc(C)c(Oc4ccc5c(c4)CC(=O)N5)c3)cc2C(F)(F)F)CC1
remaining binding (binding; competition with immobilised ligand; 1 µM): 100%

Cc1cnn2ncc(-c3ccnc(N(C)C)n3)c2c1
remaining binding (binding; 1 µM): 55%

O=C(c1ccc(Nc2ncc(Cl)c(-c3cc4ccccc4s3)n2)cc1)N1CCC(N2CCCC2)CC1
remaining binding (binding; competition with immobilised ligand; 1 µM): 3.5%

COc1cnc(Nc2cccc(S(N)(=O)=O)c2)nc1N1CCN(c2ccccc2)C(=O)C1
remaining binding (binding; competition with immobilised ligand; 1 µM): 100%

c1cnn2ncc(-c3ccnc(N4CCC45COC5)n3)c2c1
remaining binding (binding; 1 µM): 81%

Nc1cnc(N2CCc3cc(S(=O)(=O)Nc4c(F)cc(Cl)cc4F)cc(N4CCCC4=O)c32)nc1
remaining binding (cell-free assay; competition with immobilised ligand; 1 µM): 100%

CN(C)c1nccc(-c2cnc3ncccn23)n1
remaining binding (binding; 1 µM): 88%

COc1cnc(Nc2cccc(S(N)(=O)=O)c2)nc1N1CCN(c2ccccc2)CC1
remaining binding (binding; competition with immobilised ligand; 1 µM): 100%

N#CC1(c2ccccn2)CCN(Cc2cc(C(=O)N3CCCC3)c(=O)n3ccccc23)CC1
remaining binding (cell-free assay; competition with immobilised ligand; 1 µM): 86%

CN(c1nccc(-c2cnn3ncccc23)n1)C1CC1
remaining binding (binding; 1 µM): 72%

COc1ccc2c(O[C@@H]3C[C@H]4C(=O)N[C@]5(C(=O)O)CC5/C=C\CCCCC[C@H](NC(=O)OC5CCCC5)C(=O)N4C3)cc(-c3csc(NC(=O)C(C)C)n3)nc2c1C (stereo partly drawn)
remaining binding (cell-free assay; competition with immobilised ligand; 1 µM): 67%

CN(CCCC(F)(F)F)c1nccc(-c2cnn3ncccc23)n1
remaining binding (binding; 1 µM): 100%

O=C(c1ccc(Nc2nccc(-c3cc4ccccc4s3)n2)cc1)N1CCC(N2CCCC2)CC1
remaining binding (binding; competition with immobilised ligand; 1 µM): 0.4%

Nc1c(C(=O)NCc2ccc(C(=O)NCCCC3CCCCC3)cc2)cnn1-c1ccccc1
remaining binding (cell-free assay; competition with immobilised ligand; 0.1 µM): 100%

C[C@H]1CCN(c2nccc(-c3cnn4ncccc34)n2)C1
remaining binding (binding; 1 µM): 54%
